Common to all, as to assay type: functional, organism-based
In assay [1] the test system is Human immunodeficiency virus 1. Nature of the assay: Potency evaluated against NNRTI-Resistant HIV-1 strain Tyr181Cys. The gist of the method:
(§1)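 Test compound dilutions in microtiter wells; HIV added at 200-250 CCID50/well and MT4 cells at 3 × 10^4 cells/well (final). Incubated 5 days at 37 °C, 5% CO2. Cytopathic effect of replicating virus read by MTT tetrazolium colorimetry. EC50 is the dose achieving 50% infection.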

Assay [2] concerns Human immunodeficiency virus 1. Nature of the assay: Potency evaluated against NNRTI-Resistant HIV-1 strain Tyr188Leu. The gist of the method:
as §1

The test system of assay [3] is Human immunodeficiency virus 1. Kind of assay: Potency evaluated against NNRTI-Resistant HIV-1 strain Val106Ala. The method in brief: as §1
The test system of assay [4] is Human immunodeficiency virus 1. Kind of assay: Potency evaluated against wild type HIV-1 strain IIIB. The method in brief: as §1
Assay [5] relates to Human immunodeficiency virus 1. Kind of assay: Potency evaluated against NNRTI-Resistant HIV-1 strain Gly190Ala. The gist of the method: as §1
Assay [6] concerns Human immunodeficiency virus 1. Kind of assay: Potency evaluated against NNRTI-Resistant HIV-1 strain Leu100Ile. The method in brief: as §1
The subject of assay [7] is Human immunodeficiency virus 1. Kind of assay: Potency evaluated against NNRTI-Resistant HIV-1 strain Lys103Asn. The gist of the method:
as §1

A value given as a limit tells only on which side of the number the result lay.

By EC50 is commonly meant the concentration giving half of the maximal effect. A lower EC50 goes with an effect from little substance. Take `Cc1ccnc2c1NC(=O)c1cccnc1N2C1CC1` [NEVIRAPINE]: the EC50 in assay [1] was 5.35 µM; in assay [2], above 100 µM; in assay [3], 2.41 µM; in assay [4], 0.085 µM; in assay [5] it was 3.46 µM; in assay [6] it was 0.638 µM. Besides, the EC50 in assay [7] was 2.47 µM.

Regarding `N#Cc1ccc(Nc2nc(N)nc(Cc3c(Cl)cccc3Cl)n2)cc1`, the EC50 in assay [1] was determined as 0.277 µM; in assay [2] it was 0.431 µM; in assay [3], 0.026 µM; in assay [4] it was 0.002 µM; in assay [5], 0.001 µM; in assay [6], 0.293 µM. Also, in assay [7], the EC50 worked out at 0.041 µM.

Turning to `CC(C)Nc1cccnc1N1CCN(C(=O)c2cc3cc(NS(C)(=O)=O)ccc3[nH]2)CC1` [DELAVIRDINE], the EC50 amounted to 1.34 µM in assay [1]; 0.178 µM in assay [2]; 2.25 µM in assay [3]; 0.016 µM in assay [4]; 0.038 µM in assay [5]; 3.47 µM in assay [6]. Also, a half-maximal effect in assay [7] (EC50) was put at 1.7 µM.

With `N#Cc1ccc(NC(=S)NC(=N)Cc2c(Cl)cccc2Cl)cc1`, the concentration giving a half-maximal response (EC50) in assay [1] was 0.511 µM; in assay [2], 0.318 µM; in assay [3], 0.382 µM; in assay [4], 0.003 µM; in assay [5] it was 0.002 µM; in assay [6], 0.513 µM. For the same compound, the EC50 in assay [7] was 0.589 µM.

Consider `Cc1cc(C)c(Nc2ccnc(Nc3ccc(C#N)cc3)n2)c(C)c1` [DAPIVIRINE], for which the concentration for a half-maximal effect (EC50) was determined as 0.008 µM in assay [1]; 0.04 µM in assay [2]; 0.003 µM in assay [3]; 0.001 µM in assay [4]; 0.001 µM in assay [5]; 0.016 µM in assay [6]. The same compound displayed an EC50 in assay [7] of 0.004 µM.

Turning to `N#Cc1ccc(Nc2nc(N)nc(Cc3c(Cl)ccc4[nH]ccc34)n2)cc1`, the concentration for a half-maximal effect (EC50) came to 0.25 µM in assay [1]; 1 µM in assay [2]; 0.063 µM in assay [3]; 0.003 µM in assay [4]; 0.003 µM in assay [5]; 1 µM in assay [6]. The compound further gave a concentration giving a half-maximal response (EC50) in assay [7] of 0.063 µM.

On to `CC(=O)c1ccc(C)cc1N[C@@H](C(N)=O)c1c(Br)cccc1Br` [(R)-LOVIRIDE], for which the concentration for a half-maximal effect (EC50) in assay [1] is 15.8 µM; in assay [2] it was 50.1 µM; in assay [3], 1 µM; in assay [4] it was 0.005 µM; in assay [5], 2.51 µM; in assay [6] it was 0.05 µM. For the same compound, a half-maximal response in assay [7] (EC50) required 1.26 µM.

For `Cc1cc(C#N)cc(C)c1Oc1nc(Nc2ccc(C#N)cc2)nc(N)c1Br` [ETRAVIRINE], the EC50 in assay [1] turned out to be 0.006 µM; in assay [2], 0.003 µM; in assay [3], 0.002 µM; in assay [4] it was 0.02 µM; in assay [5] it was […]; in assay [6], 0.003 µM. Moreover, the 50% effective concentration (EC50) in assay [7] is […].

On to `N#Cc1ccc(Nc2nc(N)nc(Oc3c(Cl)cccc3Cl)n2)cc1`, for which the EC50 was found to be 0.25 µM in assay [1]; 0.32 µM in assay [2]; 0.1 µM in assay [3]; 0.003 µM in assay [4]; 0.32 µM in assay [6]; 0.079 µM in assay [7].

Take `Cc1cc(C#N)cc(C)c1Oc1nc(Nc2ccc(C#N)cc2)nc(CO)c1Br`: the half-maximal effective concentration (EC50) came to 0.006 µM in assay [1]; 0.006 µM in assay [2]; 0.002 µM in assay [3]; 0.004 µM in assay [4]; 0.001 µM in assay [5]; 0.002 µM in assay [6]. In assay [7], this compound yielded an EC50 of 0.004 µM.

These data come from ChEMBL document CHEMBL1148309, “Roles of conformational and positional adaptability in structure-based design of TMC125-R165335 (etravirine) and related non-nucleoside reverse transcriptase inhibitors that are highly potent and effective against wild-type and drug-resistant HIV-1 variants” (J Med Chem, 2004).
